Measured values reported in ChEMBL document CHEMBL2177013, “Synthesis and biological evaluation of tylophorine-derived dibenzoquinolines as orally active agents: exploration of the role of tylophorine e ring on biological activity” (J Med Chem, 2012).
Active and inactive are the calls of the source. The rule behind the calls is not given here.

Tests used:
[1] = test system: Transmissible gastroenteritis virus; experiment: Antiviral activity against Transmissible gastroenteritis virus infected in ST cells pre-treated 2 hrs before virus infection measured 6 hrs post virus infection by immunofluorescent assay; type: functional, organism-based; details: Alphacoronavirus 1, ST
In short: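 ST cells, with or without 2 h compound pretreatment (10 concentrations), infected with TGEV at MOI 10. Immunofluorescence with anti-spike and anti-nucleocapsid antibodies at 6 hpi. EC50 from dose–response curves, mean of at least three experiments, each in duplicate.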

[2] = Growth inhibition of human HONE1 cells; type: functional
In short: (§1)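 Cells seeded per well: NUGC-3 4500, HONE-1 6000, MCF-7 6500, NCI-H460 2500, HepG2 10000, A549 5000; A549 grown in RPMI 1640 with 2 g/L NaHCO₃, 2 mM L-glutamine and 10% FBS. GI₅₀ = concentration giving 50% growth inhibition, mean of at least three experiments each in duplicate. Paclitaxel served as positive control.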

[3] = test system: NUGC-3; experiment: Growth inhibition of human NUGC3 cells; type: functional; in short: as §1
[4] = test system: NCI-H460; experiment: Growth inhibition of human NCI-H460 cells; type: functional; in short: as §1
[5] = test system: MCF7; experiment: Growth inhibition of human MCF7 cells; type: functional; in short: as §1
[6] = test system: A549; experiment: Growth inhibition of human A549 cells; type: functional; in short: as §1
[7] = test system: HepG2; experiment: Growth inhibition of human HepG2 cells; type: functional; in short: as §1
[8] = test system: Transmissible gastroenteritis virus; experiment: Antiviral activity against Transmissible gastroenteritis virus infected in ST cells assessed as reduction in caspase-3 activation pre-treated before virus infection measured 16 hrs post virus infection by Western blotting; type: functional, organism-based
In short: (§2)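 ST cells pretreated with compound, then infected with TGEV. Western blot for nucleocapsid (N) protein, caspase 3 (cleavage of procaspase 3) and GAPDH at 16 hpi. Representative of at least three independent experiments.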

[9] = test system: Transmissible gastroenteritis virus; experiment: Antiviral activity against Transmissible gastroenteritis virus infected in ST cells assessed as reduction in N-protein expression pre-treated before virus infection measured 16 hrs post virus infection by Western blotting; type: functional, organism-based; in short: as §2
[10] = test system: RAW264.7; experiment: Reduction in LPS/INFgamma-induced COX2 protein expression in mouse RAW264.7 cells incubated for 20 hrs by Western blotting; type: functional, cell-based
In short: (§3)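 LPS/IFNγ-stimulated RAW264.7 cells treated with compound for 20 h. iNOS, COX-2 and GAPDH detected by Western blot; representative of at least three independent experiments.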

[11] = test system: RAW264.7; experiment: Reduction in LPS/INFgamma-induced iNOS protein expression in mouse RAW264.7 cells incubated for 20 hrs by Western blotting; type: functional, cell-based; in short: as §3
[12] = test system: A549; experiment: Induction of c-Jun protein accumulation in human A549 cells incubated for 24 hrs by Western blotting; type: functional, cell-based
[13] = test system: A549; experiment: Down regulation of cyclin A2 expression in human A549 cells incubated for 24 hrs by Western blotting; type: functional, cell-based
[14] = test system: NCI-H460; experiment: Induction of c-Jun protein accumulation in human NCI-H460 cells incubated for 24 hrs by Western blotting; type: functional, cell-based
[15] = test system: NCI-H460; experiment: Down regulation of cyclin A2 expression in human NCI-H460 cells incubated for 24 hrs by Western blotting; type: functional, cell-based
[16] = test system: MCF7; experiment: Induction of c-Jun protein accumulation in human MCF7 cells incubated for 24 hrs by Western blotting; type: functional, cell-based
[17] = test system: MCF7; experiment: Down regulation of cyclin A2 expression in human MCF7 cells incubated for 24 hrs by Western blotting; type: functional, cell-based
[18] = Cytotoxicity against mouse RAW264.7 cells; type: cell-based
In short: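 RAW264.7 cells stimulated with LPS/IFNγ and compound-treated in parallel with the NO assay; CC50 taken as concentration giving 50% inhibition of cell growth. Mean of at least three experiments, each in duplicate.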

[19] = test system: RAW264.7; experiment: Antiinflammatory activity in mouse RAW264.7 cells assessed as inhibition of LPS-induced nitric oxide production incubated for 18 hrs by nitrate/nitrite assay; type: functional, cell-based; details: RAW264.7, 18 h
In short: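 RAW264.7 seeded 65000 cells/well, cultured 24 h, then medium replaced with complete medium containing IFNγ (20 ng/mL)/LPS (5 μg/mL) plus compound at various concentrations for 18 h; nitric oxide measured by Nitrate/Nitrite kit. EC50 as mean of at least three experiments, each in duplicate.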

Structure (SMILES)	EC50 [1]	GI50 [2]	GI50 [3]	GI50 [4]	GI50 [5]	GI50 [6]	GI50 [7]	Activity [8]	Activity [9]	Activity [10]	Activity [11]	Activity [12]	Activity [13]	Activity [14]	Activity [15]	Activity [16]	Activity [17]	CC50 [18]	EC50 [19]
COc1cc2c3c(c4cc(OC)c(OC)cc4c2cc1OC)CN(CCCOC1CCCCO1)CC3 (stereo unspecified)	30.8 µM	9.65 µM	8.22 µM	7.49 µM	9.8 µM	3.78 µM	14 µM	–	–	–	–	–	–	–	–	–	–	–	–
CCCN1CCc2c(c3cc(OC)c(OC)cc3c3c(OC)c(OC)c(OC)cc23)C1	0.77 µM	0.96 µM	0.54 µM	0.49 µM	0.62 µM	0.79 µM	0.86 µM	–	–	–	–	–	–	–	–	–	–	–	–
COc1cc2c3c(c4cc(OC)c(OC)cc4c2cc1OC)CN(C(C)C)CC3	0.6 µM	0.94 µM	0.32 µM	0.29 µM	0.34 µM	0.38 µM	0.67 µM	Active	Active	Active	Active	Active	Active	Active	Active	Active	Active	> 4 µM	0.86 µM
COc1cc2c3c(c4cc(OC)c(OC)cc4c2cc1OC)CN(C1C=CCCC1)CC3 (stereo unspecified)	2.99 µM	2.53 µM	1.88 µM	2.3 µM	2.21 µM	1.92 µM	3.64 µM	–	–	–	–	–	–	–	–	–	–	–	–
COc1cc2c3c(c4cc(OC)c(OC)cc4c2cc1OC)CN(CCCN)CC3	23.4 µM	21.1 µM	10.3 µM	11.7 µM	15.3 µM	6.04 µM	36.9 µM	–	–	–	–	–	–	–	–	–	–	–	–
CCCCN1CCc2c(c3cc(OC)c(OC)cc3c3c(OC)c(OC)c(OC)cc23)C1	2.92 µM	4.06 µM	2.54 µM	2.68 µM	3.19 µM	3.01 µM	5.01 µM	–	–	–	–	–	–	–	–	–	–	–	–
CCN1CCc2c(c3cc(OC)ccc3c3cc(OC)c(OC)cc23)C1	14.2 µM	4.87 µM	3.48 µM	3.39 µM	3.12 µM	4.38 µM	4.01 µM	–	–	–	–	–	–	–	–	–	–	–	–
COc1cc2c3c(c4cc(OC)c(OC)cc4c2cc1OC)CN(CCC1OCCO1)CC3	31.9 µM	6.13 µM	4.95 µM	4.15 µM	4.6 µM	4.82 µM	6.49 µM	–	–	–	–	–	–	–	–	–	–	–	–
COc1cc2c3c(c4cc(OC)c(OC)cc4c2cc1OC)CN(CCCO)CC3	19.3 µM	16.6 µM	6.63 µM	9.41 µM	7.14 µM	5.47 µM	16.9 µM	–	–	–	–	–	–	–	–	–	–	–	–
CCCCN1Cc2c(c3ccc(OC)cc3c3cc(OC)c(OC)cc23)C(O)C1 (stereo unspecified)	2.92 µM	3 µM	1.86 µM	1.48 µM	2.33 µM	1.32 µM	1.85 µM	–	–	–	–	–	–	–	–	–	–	–	–
CCCN1Cc2c(c3ccc(OC)cc3c3cc(OC)c(OC)cc23)C(O)C1 (stereo unspecified)	0.12 µM	0.14 µM	0.11 µM	0.05 µM	0.11 µM	0.05 µM	0.11 µM	–	–	–	–	–	–	–	–	–	–	–	–
COc1cc2c3c(c4cc(OC)c(OC)cc4c2cc1OC)C(O)CN(C(C)C)C3 (stereo unspecified)	2.74 µM	1.71 µM	0.87 µM	1.07 µM	1.21 µM	1.23 µM	1.86 µM	–	–	–	–	–	–	–	–	–	–	> 4 µM	2.05 µM
CCCCN1CCc2c(c3cc(OC)c(OC)cc3c3cc(OC)ccc23)C1	5.6 µM	4.77 µM	3.99 µM	3.51 µM	4.73 µM	2.39 µM	4.04 µM	–	–	–	–	–	–	–	–	–	–	–	–
CCCCCN1CCc2c(c3cc(OC)c(OC)cc3c3cc(OC)c(OC)cc23)C1	6.53 µM	6.2 µM	7.67 µM	6.11 µM	9.51 µM	–	8.05 µM	–	–	–	–	–	–	–	–	–	–	–	–
